Measurements from ChEMBL document CHEMBL4304748, “Design, Synthesis, and Biological Evaluation of a New Series of Carvedilol Derivatives That Protect Sensory Hair Cells from Aminoglycoside-Induced Damage by Blocking the Mechanoelectrical Transducer Channel” (J Med Chem, 2019).
Calls of active or inactive are those of the source. The rule behind the calls is not given here.

Experiments:
[1] = Solubility of the compound; assay type: physicochemical
[2] = species on record: Mus musculus; assay: Inhibition of MET in CD-1 mouse outer hair cells assessed as reduction in MET currents at 3 to 10 uM measured at -160 mV to +96 mV membrane potential by patch clamp assay
[3] = species on record: Mus musculus; assay: Otoprotective activity against gentamicin-induced outer hair cell death in CD-1 mouse cochlea at 10 uM after 48 hrs by TRITC-phalloidin staining-based microscopic analysis relative to control; assay type: functional
How it was run: (§1)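 Mouse cochlear cultures coincubated for 48 h with 5 μM gentamicin plus compound (5, 10 or 20 μM). OHCs counted in a 300 μm long segment of the mid-basal cochlea. Counts compared with 0.5% DMSO control and with gentamicin + 0.5% DMSO cultures.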

[4] = Binding affinity to MET in CD-1 mouse cochlear outer hair cells measured at +96 mV membrane potential by patch clamp assay
How it was run: (§2)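 MET currents recorded from OHCs before and during extracellular superfusion of compound at 1, 3 and 10 μM, over membrane potentials from -164 to +96 mV. Currents normalized to the peak control current at +96 mV for each cell. Dose–response curves built at each membrane potential and fitted with eq 1 to give K_D and Hill coefficient.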

[5] = Toxicity in 3 days post fertilized AB zebrafish larvae assessed as effect on larval movement at 100 uM incubated for 48 hrs; set-up: species or system Danio rerio; details: in vivo
How it was run: (§3)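 Zebrafish larvae at 3 dpf treated with compound at 30 or 100 μM for 48 h in three trials. Larvae scored for survival and for circulation, then startled and assayed for movement.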

[6] = Cytotoxicity in CD-1 mouse cochlea assessed as disruption of hair bundle morphology in outer hair cell at 30 uM after 48 hrs by confocal microscopic analysis; assay type: toxicity, tissue-based
How it was run: (§4)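 Mouse cochlear cultures exposed for 48 h to compound, either alone or with 5 μM gentamicin. Controls received 0.5% DMSO, or 5 μM gentamicin + 0.5% DMSO. Hair cell survival counted in a 300 μm segment of the mid-basal region. Confocal imaging used to assess IHC and OHC stereociliary bundle morphology.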

[7] = species on record: Mus musculus; assay: Inhibition of MET in CD-1 mouse cochlea outer hair cells assessed as reduction in MET currents at 1 to 10 uM measured at -150 mV to +100 mV membrane potential by patch clamp assay
[8] = Binding affinity to MET in CD-1 mouse cochlear outer hair cells measured at -84 mV membrane potential by patch clamp assay; how it was run: as §2
[9] = Cytotoxicity in CD-1 mouse cochlea assessed as disruption of hair bundle morphology in inner hair cell at 30 uM after 48 hrs by confocal microscopic analysis; assay type: toxicity, tissue-based; how it was run: as §4
[10] = system: Klebsiella pneumoniae; assay: Effect on gentamycin-induced antibacterial activity against Klebsiella pneumoniae at 11 uM incubated for 16 to 20 hrs by BacTiter-Glo assay; assay type: ADME, organism-based; details: in vivo
[11] = system: Staphylococcus aureus; assay: Effect on gentamycin-induced antibacterial activity against Staphylococcus aureus at 11 uM incubated for 16 to 20 hrs by BacTiter-Glo assay; assay type: ADME, organism-based; details: in vivo
[12] = Toxicity in 3 days post fertilized AB zebrafish larvae assessed as reduction in larvae survival at 100 uM incubated for 48 hrs; set-up: species or system Danio rerio; details: in vivo; how it was run: as §3
[13] = system: Klebsiella pneumoniae; assay: Effect on gentamycin-induced antibacterial activity against Klebsiella pneumoniae at 2.2 uM incubated for 16 to 20 hrs by BacTiter-Glo assay; assay type: ADME, organism-based; details: in vivo
[14] = species on record: Mus musculus; assay: Inhibition of MET channel in CD-1 mouse cochlea outer hair cells assessed as reduction in GTTR uptake at 100 uM preincubated for 5 mins followed by GTTR addition and measured after 24 mins by microscopic method
How it was run: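 Mouse cochlear cultures pre-incubated 5 min with 100 μM compound or 1% DMSO, then 0.2 μM gentamicin Texas Red (GTTR) added. GTTR fluorescence intensity measured in first-row OHCs, with 10 cells analysed from each of three separate experiments (N = 30).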

[15] = Cytotoxicity in CD-1 mouse cochlea assessed as induction of cell death in outer hair cell at 30 uM in presence of gentamicin after 48 hrs by confocal microscopic analysis; assay type: toxicity, tissue-based; how it was run: as §4
[16] = system: Pseudomonas aeruginosa; assay: Effect on gentamycin-induced antibacterial activity against Pseudomonas aeruginosa at 2.2 uM incubated for 16 to 20 hrs by BacTiter-Glo assay; assay type: ADME, organism-based; details: in vivo
[17] = species on record: Danio rerio; assay: Otoprotective activity against neomycin-induced neuromast hair cell death in 4 days post fertilized AB zebrafish larvae assessed as increase in hair cell survival incubated for 1 hr by inverted microscopic method; assay type: functional, organism-based
[18] = system: Staphylococcus aureus; assay: Effect on gentamycin-induced antibacterial activity against Staphylococcus aureus at 2.2 uM incubated for 16 to 20 hrs by BacTiter-Glo assay; assay type: ADME, organism-based; details: in vivo
[19] = Toxicity in 3 days post fertilized AB zebrafish larvae assessed as reduction in larvae survival at 30 uM incubated for 48 hrs; set-up: species or system Danio rerio; details: in vivo; how it was run: as §3
[20] = Toxicity in 3 days post fertilized AB zebrafish larvae assessed as effect on blood circulation at 100 uM incubated for 48 hrs by inverted microscopic method; set-up: species or system Danio rerio; details: in vivo; how it was run: as §3
[21] = species on record: Mus musculus; assay: Inhibition of MET channel in CD-1 mouse cochlea outer hair bundles assessed as time constant of inward current decline at 1 uM at holding potential of […] by patch clamp assay
How it was run: (§5)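 MET channels opened by steps from a holding potential of -84 mV, with 1 or 3 μM compound superfused. Currents averaged from 10 repetitions. The current decline was fitted with single exponentials to give time constants, and drug entry rates into hair cells were calculated from these.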

[22] = Binding affinity to MET in CD-1 mouse cochlear outer hair cells measured at -164 mV membrane potential by patch clamp assay; how it was run: as §2
[23] = Binding affinity to MET in CD-1 mouse cochlear outer hair cells measured at +16 mV membrane potential by patch clamp assay; how it was run: as §2
[24] = Otoprotective activity against gentamicin-induced outer hair cell death in CD-1 mouse cochlea at 5 uM after 48 hrs by TRITC-phalloidin staining-based microscopic analysis relative to control; assay type: functional; how it was run: as §1
[25] = Toxicity in 3 days post fertilized AB zebrafish larvae assessed as effect on blood circulation at 30 uM incubated for 48 hrs by inverted microscopic method; set-up: species or system Danio rerio; details: in vivo; how it was run: as §3
[26] = species on record: Mus musculus; assay: Otoprotective activity against gentamicin-induced outer hair cell death in CD-1 mouse cochlea at 20 uM after 48 hrs by TRITC-phalloidin staining-based microscopic analysis relative to control; assay type: functional; how it was run: as §1
[27] = system: Pseudomonas aeruginosa; assay: Effect on gentamycin-induced antibacterial activity against Pseudomonas aeruginosa at 11 uM incubated for 16 to 20 hrs by BacTiter-Glo assay; assay type: ADME, organism-based; details: in vivo
[28] = Cytotoxicity in CD-1 mouse cochlea assessed as induction of cell death in outer hair cell at >=30 uM after 48 hrs by confocal microscopic analysis; assay type: toxicity, tissue-based; how it was run: as §4
[29] = species on record: Mus musculus; assay: Inhibition of MET in CD-1 mouse cochlea outer hair cells assessed as blockade of MET currents at 10 uM measured at -160 mV to +80 mV membrane potential by patch clamp assay relative to control
How it was run: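 OHC MET currents recorded before and during exposure to 10 μM compound. Fractional block taken as the current during exposure relative to the control current at each membrane potential.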

[30] = species on record: Mus musculus; assay: Inhibition of MET in CD-1 mouse cochlear outer hair cells assessed as reduction in MET currents at 1 to 10 uM measured at -164 mV membrane potential by patch clamp assay; how it was run: as §2
[31] = species on record: Danio rerio; assay: Otoprotective activity against gentamicin-induced neuromast hair cell death in 4 days post fertilized AB zebrafish larvae assessed as increase in hair cell survival incubated for 6 hrs by inverted microscopic method; assay type: functional, organism-based
[32] = species on record: Mus musculus; assay: Inhibition of MET channel in CD-1 mouse outer hair bundles assessed as time constant of inward current decline at 3 uM at holding potential of […] by patch clamp assay; how it was run: as §5

## COc1ccccc1OCCN(CCCOc1cccc2[nH]c3ccccc3c12)CCOc1ccccc1OC
[1]
  solubility: Insoluble
[2]
  inhibition: inactive
[3]
  Activity: inactive

## COc1ccccc1OCCNCCCOc1cccc2[nH]c3ccccc3c12
[4]
  Kd: 1700 nM
[5]
  Activity: Non-Toxic
[6]
  Activity: Toxic
[7]
  inhibition: Active
[8]
  Kd: 2400 nM
[9]
  Activity: Toxic
[10]
  Activity: Non-Toxic
[11]
  Activity: Non-Toxic
[12]
  Activity: Non-Toxic
[13]
  Activity: Non-Toxic
[14]
  inhibition: Active
[15]
  Activity: Non-Toxic
[16]
  Activity: Non-Toxic
[17]
  EC50: 2080 nM
[18]
  Activity: Non-Toxic
[19]
  Activity: Non-Toxic
[20]
  Activity: Non-Toxic
[21]
  TIME: 2.75e-06 h
[22]
  Kd: 4600 nM
[23]
  Kd: 1000 nM
[24]
  Activity: 88%
[25]
  Activity: Non-Toxic
[26]
  Activity: Active
[27]
  Activity: Non-Toxic
[28]
  Activity: Toxic
[29]
  inhibition: 100%
[3]
  Activity: Active
[30]
  inhibition: inactive
[31]
  EC50: 10800 nM
[32]
  TIME: 1.67e-06 h
